High-throughput results as filed in PubChem.
rRNA inh HTS – reduced GFP signal of wild-type E. coli, primary screen, bacterial rRNA inhibitor project, GFP/RFP fluorescence, OD600, single point. E. coli WT GFP vs humanized-ribosome RFP mutants, 24 h; stronger effect = lower value; DMSO median 0, no signal -100. GFP signal change (wild-type ribosome), % (concentration not given with the values). 350,000 compounds, 1.6% hits. AID 720706, 2013;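 active = significant combined selectivity score with lowered wild-type GFP, culture density cut under 30%, mutant RFP and density less affected; inactive = any of these conditions unmet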
RAD54 inh – inhibitors of human RAD54 branch migration, primary screen, biochemical, fluorescence, single point | DNA repair and recombination protein RAD54-like (Homo sapiens), Q92698 | AID 602329, 2012 | RAD54 Holliday junction branch migration, FAM/BHQ fluorescence | inhibition, % at 10.4 µM | 360,000 compounds, 0.14% hits;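 active = mean normalized replicate activity at least 40 and at least half of replicates scoring 40 or more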;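 also: 0% = median of neutral control wells and 100% = median of positive control wells; inhibitors cause a drop in the FAM fluorescence signal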
Cneo AK release – Cryptococcus neoformans cell lysis inducers, primary screen, AK release luminescence, single concentration; C. neoformans lysis, adenylate kinase release luminescence, 4 h; normalised: neutral wells 0, clomiphene wells 100; lysis activity, % at 15 µM; 360,000 compounds, 0.2% hits; AID 651654, 2012;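 active = mean lysis activity across replicates of at least 80%, whatever share of replicates individually reach that level; inactive = mean lysis activity below 80%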
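Assay system: C. neoformans cells. Amount: yeast cell density of 5 × 10^6 cells/mL. Technique: AK luminescence. Buffer or medium: YPD. Times: static 4 h at 37 °C with compound, 1 h detection. Dosing: single-point compound dose. Read-out: lysis from increased AK signal.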
RAD52 anneal inh – RAD52 DNA annealing inhibitors, primary screen, biochemical, FRET, single point, set 2 | DNA repair protein RAD52 homolog (Homo sapiens), P43351 | recombinant RAD52 DNA annealing, FRET fluorescence | inhibition, % at 18.7 µM | 360,000 compounds, 0.46% hits | AID 651710, 2012;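 active = every replicate showing at least 50% inhibition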
Target sequence (P43351 whole entry, looked up): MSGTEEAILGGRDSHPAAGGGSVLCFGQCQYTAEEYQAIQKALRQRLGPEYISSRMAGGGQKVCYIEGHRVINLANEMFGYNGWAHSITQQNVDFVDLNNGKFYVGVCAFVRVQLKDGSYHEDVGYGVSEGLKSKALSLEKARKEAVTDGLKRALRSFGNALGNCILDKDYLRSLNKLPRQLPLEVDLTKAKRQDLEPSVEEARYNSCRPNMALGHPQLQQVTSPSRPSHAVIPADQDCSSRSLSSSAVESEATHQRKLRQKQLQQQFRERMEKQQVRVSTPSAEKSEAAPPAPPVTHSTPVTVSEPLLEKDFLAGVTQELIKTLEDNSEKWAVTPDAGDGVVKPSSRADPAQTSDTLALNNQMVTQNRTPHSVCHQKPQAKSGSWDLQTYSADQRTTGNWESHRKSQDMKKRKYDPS
PglD DTNB – C. jejuni PglD acetyltransferase inhibitors, primary screen, biochemical, DTNB colorimetric, single point | AID 602405, 2012 | inhibition, % at 12.5 µM | UDP-N-acetylbacillosamine N-acetyltransferase PglD (Campylobacter jejuni) | purified PglD enzyme, DTNB colorimetric CoA detection | 360,000 compounds, 0.098% hits; in the data active = inhibition above about 16%, passing the limit was not always enough
An asterisk follows results filed as active; · = not tested or not shown; ! = repeats disagree. This is a sample that favours compounds with a hit; in the whole collection about 1.9% have one here.

SMILES	rRNA inh HTS	RAD54 inh	Cneo AK release	RAD52 anneal inh	PglD DTNB
COc1ccc(NC(=S)N=Nc2c(O)[nH]c3ccccc23)cc1	-47*	4	-3	1	-8
CC(C)(C)c1ccc(CC(=O)N2CCC2(C)C(=O)NS(=O)(=O)c2cccc(Cl)c2)cc1 (configuration not stated)	-33*	-2	3	-8	-2
CO[C@@H]1CN(C)C(=O)c2ccc(NC(=O)NC(C)C)cc2OC[C@@H](C)N(Cc2ccccc2)C[C@@H]1C	-3	-5	-2	8	1
C[C@H]1CN([C@@H](C)CO)C(=O)c2cc(NS(=O)(=O)c3ccccc3)ccc2O[C@H]1CN(C)C(=O)NC1CCCCC1	0	-2	-1	11	-1
O=C(NC1CCCCC1)N[C@H]1CC[C@H](CCNS(=O)(=O)c2ccc(Cl)cc2)O[C@H]1CO	-8	-11	2	14	0
COc1cc(NC(=O)C/C(C)=N/NC(=O)C(=O)NCCO)c(OC)cc1Cl	-52*	·	·	-7	·
CCNC(=O)c1cc2c(c(-c3cccc(-c4ccncc4)c3)n1)[C@H](CCO)N(S(=O)(=O)CC)C2	-3	·	·	-18	·
CO[C@@H](CN(C)S(=O)(=O)c1ccc(C)cc1)[C@@H](C)CN(C(=O)Nc1ccccc1F)[C@@H](C)CO	-5	-4	-2	-14	1
COc1cc(OC)c2c(c1)OC(=O)CC2c1ccc2c(c1)OCO2 (configuration not stated)	-28*	-2	0	-8	-3
CN(C)CC#Cc1ccc([C@H]2[C@@H](CO)N3CCCCN(CC4CC4)C[C@H]23)cc1	4	1	-1	67*	5
O=C(c1cc[n+]([O-])cc1)N1CCc2c([nH]c3ccccc23)C1c1ccccc1Cl (configuration not stated)	-30*	8	-1	-3	-1
CCOc1ccccc1N1CCN(S(=O)(=O)c2cccs2)CC1	-24*	-3	0	-7	6
CCOc1ccccc1OCCCC(=O)N1CCN(S(=O)(=O)c2ccc(Cl)cc2)CC1	-11	8	1	7	-8
CCCNC(=O)C[C@@H]1C[C@H]2c3cc(NC(=O)NC4CCCCC4)ccc3O[C@H]2[C@H](CO)O1	-1	-5	3	1	4
CNC[C@@H]1Oc2c(NS(=O)(=O)c3ccc(Cl)cc3)cccc2C(=O)N([C@H](C)CO)C[C@H]1C	1	6	87*	1	-2
COc1ccc(C(=O)Nc2ccc3c(c2)OC[C@@H](C)N(C(C)=O)C[C@@H](C)[C@@H](OC)CN(C)C3=O)cc1	-2	-2	-1	13	0
Cc1noc(C)c1S(=O)(=O)Nc1ccc2c(c1)C(=O)N([C@H](C)CO)C[C@@H](C)[C@@H](CN(C)Cc1ccc(Oc3ccccc3)cc1)O2	-13	-2	1	18	0
Cc1ccc(S(=O)(=O)N[C@H]2CC[C@H](CC(=O)NCc3ccccc3F)O[C@H]2CO)cc1	1	-3	100*	-1	2
O=C(Nc1cccc(-c2cn3ccccc3n2)c1)c1ccccc1	-32*	·	·	-2	·
Cc1ccc(Cc2c(-c3ccc(Br)cc3)nc3ccc(Cl)cn23)cc1	-27*	-6	-1	-58	4
O=C(N/N=C/c1cccc(Oc2ccccc2)c1)c1ccccc1Br	-28*	-5	0	-20	3
C[C@H]1CN([C@@H](C)CO)C(=O)c2cc(N(C)C)ccc2O[C@H]1CN(C)C	·	4	-1	-18	-4
Cc1cc(C(=O)Nc2ccc3c(c2)C(=O)N(C)[C@H]2CC[C@H](CC(=O)N[C@@H](C)c4ccccc4)O[C@H]2CO3)no1	4	-1	7	-23	4
O=C(C[C@H]1C=C[C@H](NC(=O)Nc2ccc3c(c2)OCO3)[C@H](CO)O1)NCc1ccccc1	-3	-6	-6	7	1
CN1/C(=C\C(=O)c2cccs2)Sc2ccccc21	·	1	-19	·	-22
SMILES	rRNA inh HTS	RAD54 inh	Cneo AK release	RAD52 anneal inh	PglD DTNB
Nc1ncccc1OCc1ccc(Cl)c(Cl)c1	-21*	-16	-1	-12	2
COc1ccc2c3c(n(C)c2c1)[C@H](CO)N(Cc1ccccc1OC)CC31CN(CC2CCOCC2)C1	3	·	·	·	·
C(CCN1CCOCC1)CN1CCOCC1	13	2	0	-5	-5
O=C(COn1nnc2ccc(C(F)(F)F)cc21)Nc1c(Cl)cccc1Cl	-25*	·	·	-12	·
O=C(CSc1n[nH]c(=O)n1C1CC1)c1ccc(F)cc1	2	-9	0	-5	3
C[C@H](CO)N1C[C@H](C)[C@H](CN(C)C(=O)c2ccncc2)OCc2cn(nn2)CCCC1=O	1	·	·	·	·
CCN(c1ccccc1)S(=O)(=O)c1ccc(OC)c(NC(=O)c2ccco2)c1	-19*	2	-2	-15	1
CC[C@@H](NC(=O)[C@@H](Cc1ccccc1)NC(=O)CC[C@H]1O[C@@H](n2ccc(=O)[nH]c2=O)[C@H](O)[C@@H]1O)c1ccccc1	-8.9*	-8	1	-11	-7
COc1ccc(NC(=O)Nc2ccc3c(c2)C(=O)N(C)C[C@H](OC)[C@@H](C)CN[C@H](C)CO3)cc1	-2	3	-1	·	2
Cc1cc(C)c2nc(N(CCCN(C)C)C(=O)c3ccc4c(c3)OCCO4)sc2c1	-28*	17	3	44	1
C[C@H]1CN([C@@H](C)CO)S(=O)(=O)c2ccc(C#Cc3ccccc3)cc2O[C@H]1CN(C)C(=O)CN(C)C	-1	10	1	70*	-3
O=C(Cn1nc(C(=O)O)c2ccccc2c1=O)Nc1cccc(S(=O)(=O)N2CCCCC2)c1	-7	3	0	-14	-3
COc1ccccc1/C=C/C(=O)Nc1nc(N)n(-c2ccccc2)n1	-25*	·	·	-11	·
C[C@H]1CCCCO[C@H](CN(C)Cc2ccc3c(c2)OCO3)[C@@H](C)CN([C@@H](C)CO)C(=O)c2cc(NC(=O)Nc3ccccc3)ccc2O1	-3	-7	4	56*	-2
O=[N+]([O-])c1cccc(COc2ccc(CN3CCCC3)cc2)c1	-4	3	7	13	3
COc1ccc(S(=O)(=O)N[C@H]2C=C[C@H](CC(=O)N3CCC(Cc4ccccc4)CC3)O[C@@H]2CO)cc1	-15	-3	89*	9	3
C[C@H]1CCCCO[C@@H](CN(C)Cc2ccccc2)[C@@H](C)CN([C@@H](C)CO)C(=O)c2cc(NS(=O)(=O)c3ccc(Cl)cc3)ccc2O1	-20	-3	2	39	3
O=C(/C=C/c1ccc(Cl)cc1)NC(=S)Nc1ccccc1C(=O)O	-18*	·	·	-24	·
COc1ccc2c3c([nH]c2c1)[C@H](CO)N(Cc1ccc(Cl)cc1)CC31CN(Cc2ccccc2)C1	-9	·	·	·	·
C[C@H]1CCCCO[C@H](CN(C)Cc2ccc3c(c2)OCO3)[C@@H](C)CN([C@@H](C)CO)C(=O)c2cc(NS(=O)(=O)c3ccc(Cl)cc3)ccc2O1	-5	-6	-22	55*	11
COc1ccc(/C=C/C(=O)NCCNC(=O)c2ccccc2)cc1OC	-22*	-9	0	-10	0
C[C@H](O)C#Cc1ccc2c(c1)O[C@@H](CN(C)C(=O)CN(C)C)[C@@H](C)CN([C@@H](C)CO)S2(=O)=O	-5	9	-4	-10	-1
